Source: PubChem
The list is not random: actives were taken first. Their share in the collection is about 3.9%.
CHRM1 agonist: human M1 muscarinic receptor agonism; P11229; CHO-K1 hM1, Fluo-8 calcium fluorescence, agonist mode; 0% DMSO, 100% acetylcholine EC100; activation, % at 3 µM; 360,000 compounds, 0.33% hits; AID 588814;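 active = activation above the run's mean compound activation plus 3 SD, cut at about 16% in these data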;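 also: peak over basal fluorescence ratio within a 140 s kinetic read after compound addition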
TAAR1 agonist: agonists of human TAAR1 | activation, % at 3 µM | 360,000 compounds, 0.99% hits | CHO RD-HGA16 TAAR1, Fluo-8 calcium fluorescence; vehicle wells 0%, saturating PEA agonist 100% | Q96RJ0;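 active = activation above the mean activation of all test compounds in the run plus 3 SD, cut at about 38% in these data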
Target sequence (Q96RJ0 whole entry, looked up): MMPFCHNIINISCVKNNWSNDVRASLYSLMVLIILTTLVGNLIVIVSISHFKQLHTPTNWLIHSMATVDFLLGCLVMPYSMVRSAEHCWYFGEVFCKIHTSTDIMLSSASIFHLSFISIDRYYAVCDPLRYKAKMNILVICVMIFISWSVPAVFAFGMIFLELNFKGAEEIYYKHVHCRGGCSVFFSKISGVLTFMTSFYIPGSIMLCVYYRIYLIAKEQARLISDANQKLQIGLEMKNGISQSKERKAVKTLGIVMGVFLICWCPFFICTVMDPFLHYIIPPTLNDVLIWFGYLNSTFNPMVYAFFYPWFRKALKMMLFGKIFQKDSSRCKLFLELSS
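Assay system – CHO-derived RD-HGA16 cells with stable Gα16 and human TAAR1 · Compound dosing – one-point dosing at 3 µM (nominal) · Incubation – 17-24 h seeding, 75 min 37 °C dye, 30 min RT · Measured by – kinetic Fluo-8 calcium fluorescence · Control set – DMSO vehicle as 0%, PEA at EC100 as 100% · Repeats – single well for each compound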
m5-HT2A agonist: agonists of mouse serotonin 5-HT2A receptor (HTR2A) | P35363 | CHO-K1 mHTR2A beta-arrestin complementation, luminescence; percent of 30 µM serotonin response | activation, % at 7.6 µM | 360,000 compounds, 0.66% hits | AID 624169;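 active = activation above a run cutoff, the mean activation of all tested compounds plus 3 SD, cut at about 14% in these data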;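 also: 0% = plate median of compound wells and 100% = 30 µM serotonin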
TAAR1 antagonist: antagonists of human TAAR1; Q96RJ0; CHO RD-HGA16 TAAR1, Fluo-8 calcium fluorescence, antagonist; inhibition, % at 3 µM; 360,000 compounds, 1.5% hits;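 active = inhibition above a per-plate cutoff, the mean inhibition of test compounds on that plate plus 3 SD, cut at about 49% in these data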;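 also: 0% = DMSO plus EC80 beta-PEA response and 100% = DMSO alone without agonist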
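Assay system: RD-HGA16 CHO cells with stable hTAAR1 and Gα16 / Reagent: EC80 β-phenethylamine stimulus / Doses: 3 µM, single point / Timing: dye loading 75 min at 37 °C, then 30 min room temperature / Measured by: Fluo-8 intracellular calcium dye fluorescence, real-time kinetic reads / Controls: vehicle wells and EC80 agonist wells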
M1 PAM: potentiates human M1 receptor response to acetylcholine | P11229 | CHO-K1 hM1, Fluo-8 calcium fluorescence, ACh EC20; 0% = ACh EC20, 100% = maximal ACh | activation, % at 3 µM | 360,000 compounds, 0.088% hits; in the data active = activation above about 19%, passing the limit was not always enough
M1 antag: blocks human M1 muscarinic receptor; CHO-K1 hM1, Fluo-8 calcium fluorescence, ACh EC80 antagonist; inhibition, % at 3 µM; 360,000 compounds, 1.3% hits;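 active = percent inhibition above its own plate's cutoff, namely the mean of that plate's compound wells plus 3 SD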;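 also: peak over basal fluorescence ratio during 140 s after agonist addition; 0% = ACh EC80 plus DMSO and 100% = DMSO alone without agonist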
TAAR1 ag confirm: human TAAR1 agonism, confirmed; shares compounds with TAAR1 agonist; CHO RD-HGA16 TAAR1, Fluo-8 calcium fluorescence; scaled: DMSO 0%, maximal phenethylamine 100%; activation, % at 3 µM; 2,400 compounds, 82% hits;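 active = activation above a cutoff set at the run's mean compound activation plus 3 SD, cut at about 39% in these data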
Ga16 nonsel ag: counter-screen for TAAR1 agonists: nonselective agonists in parental cells. shares compounds with TAAR1 agonist. CHO-Ga16 parental, Fluo-8 calcium fluorescence; normalized to maximal ATP response, DMSO zero. activation, % at 3 µM. 2,400 compounds, 50% hits. AID 651787;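 active = activation above the run cutoff, the mean activation over all tested wells plus 3 SD, cut at about 12% in these data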;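 also: 0% = DMSO wells and 100% = maximal ATP response on the peak over basal ratio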
TAAR1 desens: TAAR1 response desensitization, agonist counter-screen; shares compounds with TAAR1 agonist; CHO RD-HGA16 hTAAR1, Fluo-8 calcium, beta-PEA response inhibition; inhibition, % at 3 µM; 2,400 compounds, 46% hits; AID 651951;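 active = inhibition above the run cutoff, the mean inhibition of all test compounds plus 3 SD, cut at about 49% in these data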;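 also: beta-PEA stimulus applied at its EC80; loss of beta-PEA calcium signal after compound pretreatment read as receptor desensitization; 0% = DMSO with beta-PEA at EC80 and 100% = DMSO alone without agonist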
Ga16 antag count: nonselective Ga16 antagonist in TAAR1 agonist counter-screen; AID 651952; shares compounds with TAAR1 agonist; CHO-Ga16 ATP-induced calcium, Fluo-8 fluorescence; inhibition, % at 3 µM; 2,400 compounds, 39% hits;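 active = inhibition above the plate's mean compound inhibition plus 3 SD, computed per plate, cut at about 22% in these data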;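 also: 0% = EC80 ATP with DMSO and 100% = DMSO wells without ATP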
Starred values were filed as active, the others as inactive; · = no result shown.

SMILES | CHRM1 agonist | TAAR1 agonist | m5-HT2A agonist | TAAR1 antagonist | M1 PAM | M1 antag | TAAR1 ag confirm | Ga16 nonsel ag | TAAR1 desens | Ga16 antag count
CCC1COC(c2cccn2Cc2ccc(Cl)cc2)=N1 (configuration not stated) | -10.0 | 19.0 | 3.4 | 2.6 | -24.5 | 10.4 | · | · | · | ·
Nc1cc2c(cc1N)-c1ccccc1C2 | -2.9 | -1.7 | -8.4 | 1.9 | -1.6 | 4.8 | · | · | · | ·
C[C@@H]1CN([C@H](C)CO)C(=O)c2c(c3ccccc3n2C)-c2ccccc2CO[C@H]1CN(C)C(=O)Nc1ccccc1 | -2.0 | 5.5 | 0.7 | 5.9 | -10.1 | 21.6 | · | · | · | ·
OC(COc1ccc(CNCCc2ccccc2F)cc1)CN1CCCCC1 (configuration not stated) | -6.8 | · | 0.8 | · | -17.8 | 38.1* | · | 2.4 | · | 4.4
O=C(O)c1ccc(N/N=C/c2ccc(-c3ccccc3Cl)o2)cc1 | 8.8 | 97.1* | -3.1 | 36.9 | 0.1 | 5.6 | 56.4* | 39.1* | 29.8 | 20.1
CCN(CC)S(=O)(=O)c1ccc(Oc2ccccc2)c(N)c1 | -1.4 | 4.1 | 3.4 | -0.6 | 7.6 | -2.4 | · | · | · | ·
CCOC(=O)CCc1c(C(=O)OCC)[nH]c(CC)c1C(=O)OCc1ccccc1 | -4.7 | 6.9 | -6.5 | 44.0 | -11.3 | 22.3 | · | · | · | ·
Cc1ccc(OCc2nnc(SCC(=O)Nc3sc(C)c(C)c3C#N)n2C)cc1 | -3.4 | 53.6* | 8.2 | 45.6 | -2.7 | 5.4 | 9.8 | 2.5 | 19.9 | 4.9
COc1cc(/C=C2\C(=O)NN(c3ccccc3)C2=O)ccc1OCC(N)=O | · | 5.2 | · | -20.0 | · | · | · | · | · | ·
CC(C)Cc1ccc(C(C)NC(=O)c2ccc(=O)[nH]c2)cc1 (configuration not stated) | 12.4 | 91.2* | -6.6 | 39.3 | 1.4 | 11.3 | 94.2* | 49.1* | 49.4* | 37.7*
COc1ccc(C(=O)/C(=C\c2ccco2)N2C=CC=CC2=C(C#N)C#N)cc1 | -2.5 | · | -5.2 | · | 4.2 | 3.2 | · | · | · | ·
CCOc1ccc(NS(=O)(=O)c2ccc(C(=O)NCc3ccccn3)cc2)cc1 | 27.9* | 70.6* | 1.5 | 37.5 | 0.8 | 8.2 | 120.2* | 58.6* | 67.3* | 29.6*
O=C(c1cccc(NC2=NC3CS(=O)(=O)CC3S2)c1)N1CCN(c2cccc(Cl)c2)CC1 (configuration not stated) | -0.7 | 3.7 | 0.2 | 3.9 | -5.6 | 2.1 | · | · | · | ·
COc1ccc(/C=C/C(=O)NC(=S)NNC(=O)c2c(-c3ccccc3)noc2C)cc1 | 10.9 | 93.1* | -3.5 | 49.0* | 1.1 | -2.7 | 68.3* | 65.9* | 51.6* | 52.0*
CCOc1ccc(NC(=O)CN(C)C(=O)c2cccc(S(=O)(=O)N3CCN(C)CC3)c2)cc1OCC | -6.7 | 5.3 | 1.9 | -4.5 | 10.8 | -14.2 | · | · | · | ·
CC12CCC(C(=O)N(CCCN3CCN(Cc4ccccc4)CC3)C1=O)C2(C)C (configuration not stated) | -7.8 | 3.0 | -2.0 | -16.9 | 1.2 | 0.9 | · | · | · | ·
COc1cccc(Nc2nc(NCCO)c3ccccc3n2)c1 | -5.9 | 49.7* | -5.0 | 33.5 | -5.9 | 12.3 | 79.8* | 2.3 | 60.2* | 1.7
O=[N+]([O-])c1ccc(/C=C/C2=NN(c3ccccc3)C(c3ccco3)C2)cc1 (configuration not stated) | 18.8* | 79.6* | -3.7 | 74.7* | -13.3 | 25.5* | 128.4* | 198.2* | 89.7* | 94.5*
COc1cc2c(cc1OC)C(O)C(O)(CO)C(C(=O)O)C2c1cc(OC)c(OC)c(OC)c1 (configuration not stated) | -2.2 | 3.4 | -1.6 | -8.1 | 4.6 | -12.3 | · | · | · | ·
